Source: ChEMBL document CHEMBL1155257, “Proteochemometrics mapping of the interaction space for retroviral proteases and their substrates” (Bioorg Med Chem, 2009)
Non-standard residues stand in square brackets, D forms with d. Residues, ends and D or L forms follow the SMILES beside them. Groups on a side chain read outwards from the residue. ξ: configuration not given here. *: point of attachment. Phe(4-Br) = N[C@@H](Cc1ccc(Br)cc1)C(=O)O; Phe(4-Cl) = N[C@@H](Cc1ccc(Cl)cc1)C(=O)O; Phe(4-NH2) = Nc1ccc(C[C@H](N)C(=O)O)cc1; 2Nal = N[C@@H](Cc1ccc2ccccc2c1)C(=O)O; hArg = N=C(N)NCCCC[C@H](N)C(=O)O; hPhe = N[C@@H](CCc1ccccc1)C(=O)O; Cha = N[C@@H](CC1CCCCC1)C(=O)O; Phg = N[C@H](C(=O)O)c1ccccc1; Nle = CCCC[C@H](N)C(=O)O; Dab = NCC[C@H](N)C(=O)O; Nva = CCC[C@H](N)C(=O)O; Dap = NC[C@H](N)C(=O)O; ξDab = NCCC(N)C(=O)O; ξDap = NCC(N)C(=O)O; Bn = c1ccc(C*)cc1

Experiments:
[1] = Inhibition of HIV1 HXB2 protease […], L90M mutant at 100 uM; parameters: species or system Human immunodeficiency virus 1
Summary of the method: (§1)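 Mutant HIV-1 HXB2 protease clones (I84V, L90M, or I84V+L90M), 70 ng per 100 µL reaction. Buffer: 0.1 M acetic acid, 1.1 M NaCl, pH 5.0. Enzyme preincubated 10 min at 37 °C with hexapeptide (11 twofold dilutions from 100 µM). Substrate (2.25 µg) then added and reacted 30 min at 37 °C. Fluorescence read every 60 s (ex 355/em 490 nm) against a no-inhibitor control.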

Protease [2] = target: T1, Protease (Human immunodeficiency virus 1, UniProt Q9YQ12); experiment: Inhibition of wild type HIV1 HXB2 protease
Summary of the method: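 HXB2 HIV-1 protease clone (35 ng per 100 µL) in 0.1 M acetic acid, 1.1 M NaCl, pH 5.0. Hexapeptide was preincubated with enzyme for 10 min at 37 °C. Substrate (2.25 µg) was then added and fluorescence (ex 355/em 490 nm) read over 30 min at 37 °C. Eleven twofold dilutions from 100 µM; 1 mM stocks in DMSO/water 1:2. Protease-plus-substrate control without inhibitor.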

[3] = target: T2, Human immunodeficiency virus type 1 protease (Human immunodeficiency virus 1, UniProt Q72874, L90M); experiment: Inhibition of HIV1 HXB2 protease L90M mutant; summary of the method: as §1
[4] = Inhibition of HIV1 HXB2 protease […] mutant at 100 uM; parameters: species or system Human immunodeficiency virus 1; summary of the method: as §1
Protease [5] = target: T1, Protease; experiment: Inhibition of wild type HIV1 HXB2 protease at 100 uM
[6] = target: T2, Human immunodeficiency virus type 1 protease; experiment: Inhibition of HIV1 HXB2 protease L90M mutant at 100 uM; summary of the method: as §1
[7] = Inhibition of HIV1 HXB2 protease […], L90M mutant; parameters: species or system Human immunodeficiency virus 1; summary of the method: as §1
[8] = Inhibition of HIV1 HXB2 protease 184V mutant; parameters: species or system Human immunodeficiency virus 1; summary of the method: as §1

T1 sequence (Q9YQ12 whole entry): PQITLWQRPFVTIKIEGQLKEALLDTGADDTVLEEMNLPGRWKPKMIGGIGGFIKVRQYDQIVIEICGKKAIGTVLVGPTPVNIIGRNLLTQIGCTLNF

CCCC[C@H](NC(=O)[C@@H](N)Cc1ccc2ccccc2c1)C(=O)NCC[C@H](N)C(=O)N[C@@H](CCC(=O)O)C(=O)N[C@@H](CCc1ccccc1)C(=O)N[C@@H](CCC)C(=O)O (H-[Dab]([Nle-2Nal])E[hPhe][Nva]-OH)
Ki [1]: Not Active
Ki (Protease [2]): 22 µM
Ki [3]: 16.7 µM
Ki [4]: Not Active

NC(CCNC(=O)[C@H](CC1CCCCC1)NC(=O)[C@@H](N)Cc1ccc(Cl)cc1)C(=O)N[C@@H](CCC(=O)O)C(=O)N[C@@H](Cc1ccccc1)C(=O)N[C@@H](CC1CCCCC1)C(=O)O (stereo not given in full) (H-[ξDab]([Cha-Phe(4-Cl)])EF[Cha]-OH)
Ki [1]: Not Active
Ki (Protease [2]): 3.8 µM
Ki [3]: 31.1 µM
Ki [4]: Not Active

CC(=O)N[C@@H](CO)C(=O)N[C@H](C(=O)N[C@@H](CCCNC(=N)N)C(=O)N[C@@H](CS)C(=O)N[C@@H](CO)C(=O)N[C@@H](Cc1c[nH]c2ccccc12)C(=O)O)C(C)C (Ac-SVRCSW-OH)
Ki (Protease [5]): Not Active
Ki [1]: Not Active
Ki [4]: Not Active
Ki [6]: Not Active

CCC[C@H](NC(=O)[C@H](Cc1ccc(O)cc1)NC(=O)[C@H](CCCCNC(=N)N)NC(=O)[C@H](CCSC)NC(=O)[C@@H](NC(=O)[C@@H](N)Cc1ccc2ccccc2c1)C(C)C)C(=O)O (H-[2Nal]VM[hArg]Y[Nva]-OH)
Ki (Protease [2]): 5.4 µM
Ki [3]: 6.9 µM
Ki [7]: 7.5 µM
Ki [8]: 19.9 µM

CC(=O)NCC(=O)N[C@H](C(=O)N[C@@H](C)C(=O)N[C@@H](Cc1ccc(O)cc1)C(=O)N[C@@H](CO)C(=O)N[C@@H](CS)C(=O)O)[C@@H](C)O (Ac-GTAYSC-OH)
Ki (Protease [5]): Not Active
Ki [1]: Not Active
Ki [4]: Not Active
Ki [6]: Not Active

CCCC[C@H](NC(=O)[C@H](Cc1ccc(OCc2ccccc2)cc1)NC(=O)[C@H](Cc1ccc(N)cc1)NC(=O)[C@H](CCCCN)NC(=O)[C@H](CC1CCCCC1)NC(=O)[C@@H](N)Cc1ccc2ccccc2c1)C(=O)O (H-[2Nal][Cha]K[Phe(4-NH2)]Y(Bn)[Nle]-OH)
Ki (Protease [2]): 24.1 µM
Ki [3]: 9.2 µM
Ki [7]: 56 µM
Ki [8]: 31.6 µM

CC(=O)N1CCC[C@H]1C(=O)N[C@@H](Cc1ccc(O)cc1)C(=O)N[C@@H](C)C(=O)NCC(=O)N[C@@H](C)C(=O)N[C@@H](CCC(N)=O)C(=O)O (Ac-PYAGAQ-OH)
Ki (Protease [5]): Not Active
Ki [1]: Not Active
Ki [4]: Not Active
Ki [6]: Not Active

CC(=O)N[C@@H](CC(=O)O)C(=O)NCC(=O)NCC(=O)N[C@@H](C)C(=O)N[C@@H](CC(C)C)C(=O)N[C@@H](CO)C(=O)O (Ac-DGGALS-OH)
Ki (Protease [5]): Not Active
Ki [1]: Not Active
Ki [4]: Not Active
Ki [6]: Not Active

CCC[C@H](NC(=O)[C@H](Cc1ccc2ccccc2c1)NC(=O)[C@H](CCC(=O)O)NC(=O)C(N)CNC(=O)[C@H](CC1CCCCC1)NC(=O)[C@@H](N)Cc1ccc2ccccc2c1)C(=O)O (stereo not given in full) (H-[ξDap]([Cha-2Nal])E[2Nal][Nva]-OH)
Ki (Protease [2]): 12 µM
Ki [3]: 9.7 µM
Ki [7]: 20.8 µM
Ki [8]: 20.7 µM

CC(=O)N[C@@H](CO)C(=O)N1CCC[C@H]1C(=O)N[C@@H](C)C(=O)N[C@H](C(=O)N[C@@H](CCC(=O)O)C(=O)N[C@@H](C)C(=O)O)[C@@H](C)O (Ac-SPATEA-OH)
Ki (Protease [5]): Not Active
Ki [1]: Not Active
Ki [4]: Not Active
Ki [6]: Not Active

CC(=O)N[C@H](C(=O)N[C@@H](CC(N)=O)C(=O)N[C@H](C(=O)N[C@H](C(=O)N[C@@H](C)C(=O)N[C@@H](CC(=O)O)C(=O)O)[C@@H](C)O)[C@@H](C)O)[C@@H](C)O (Ac-TNTTAD-OH)
Ki (Protease [5]): Not Active
Ki [1]: Not Active
Ki [4]: Not Active
Ki [6]: Not Active

CC[C@H](C)[C@H](NC(=O)[C@H](Cc1cnc[nH]1)NC(=O)[C@H](C)NC(=O)[C@H](CO)NC(=O)[C@H](CCCNC(=N)N)NC(=O)[C@@H](NC(C)=O)C(C)C)C(=O)O (Ac-VRSAHI-OH)
Ki (Protease [5]): Not Active
Ki [1]: Not Active
Ki [4]: Not Active
Ki [6]: Not Active

N=C(N)NCCC[C@H](NC(=O)C(N)CCNC(=O)[C@H](CC1CCCCC1)NC(=O)[C@@H](N)CCc1ccccc1)C(=O)N[C@@H](CCc1ccccc1)C(=O)N[C@@H](CC1CCCCC1)C(=O)O (stereo not given in full) (H-[ξDab]([Cha-hPhe])R[hPhe][Cha]-OH)
Ki [1]: Not Active
Ki (Protease [2]): 2 µM
Ki [3]: 47.4 µM
Ki [4]: Not Active

CSCC[C@H](NC(=O)[C@H](CC1CCCCC1)NC(=O)[C@@H](N)Cc1ccc2ccccc2c1)C(=O)N[C@@H](CCC(=O)O)C(=O)N[C@H](C(=O)N[C@@H](CC1CCCCC1)C(=O)O)c1ccccc1 (H-[2Nal][Cha]ME[Phg][Cha]-OH)
Ki (Protease [2]): 5.5 µM
Ki [3]: 2.4 µM
Ki [7]: 2.7 µM
Ki [8]: 3.9 µM

CC(=O)N[C@@H](C)C(=O)N[C@@H](Cc1cnc[nH]1)C(=O)N[C@@H](Cc1ccc(O)cc1)C(=O)N[C@@H](C)C(=O)N[C@H](C(=O)N[C@@H](Cc1cnc[nH]1)C(=O)O)[C@@H](C)O (Ac-AHYATH-OH)
Ki (Protease [5]): Not Active
Ki [1]: Not Active
Ki [4]: Not Active
Ki [6]: Not Active

CC(=O)N[C@H](C(=O)N[C@@H](C)C(=O)N[C@@H](C)C(=O)NCC(=O)N[C@@H](CCCNC(=N)N)C(=O)N[C@H](C(=O)O)[C@@H](C)O)[C@@H](C)O (Ac-TAAGRT-OH)
Ki (Protease [5]): Not Active
Ki [1]: Not Active
Ki [4]: Not Active
Ki [6]: Not Active

CC(C)C[C@H](NC(=O)[C@H](Cc1ccccc1)NC(=O)[C@H](CCCCNC(=N)N)NC(=O)[C@@H](N)CNC(=O)[C@H](CC1CCCCC1)NC(=O)[C@@H](N)CCc1ccccc1)C(=O)O (H-[Dap]([Cha-hPhe])[hArg]FL-OH)
Ki [1]: Not Active
Ki (Protease [2]): 4.6 µM
Ki [3]: 26.5 µM
Ki [4]: Not Active

CC(C)C[C@H](NC(=O)[C@H](Cc1ccc(Br)cc1)NC(=O)[C@H](CCC(=O)O)NC(=O)C(N)CNC(=O)[C@H](CC1CCCCC1)NC(=O)[C@@H](N)Cc1ccc(Cl)cc1)C(=O)O (stereo partly drawn) (H-[ξDap]([Cha-Phe(4-Cl)])E[Phe(4-Br)]L-OH)
Ki (Protease [2]): 5.5 µM
Ki [3]: 15.7 µM
Ki [7]: 34.6 µM
Ki [8]: 37.7 µM

CC(=O)N[C@@H](Cc1ccc(O)cc1)C(=O)N[C@@H](C)C(=O)N[C@H](C(=O)N1CCC[C@H]1C(=O)NCC(=O)N[C@H](C(=O)O)[C@H](C)O)[C@H](C)O
Ki (Protease [5]): Not Active
Ki [1]: Not Active
Ki [4]: Not Active
Ki [6]: Not Active

CCC[C@H](NC(=O)[C@H](Cc1ccc2ccccc2c1)NC(=O)[C@H](CCCCNC(=N)N)NC(=O)[C@@H](N)CNC(=O)[C@H](CCC)NC(=O)[C@@H](N)CCc1ccccc1)C(=O)O (H-[Dap]([Nva-hPhe])[hArg][2Nal][Nva]-OH)
Ki (Protease [2]): 5.2 µM
Ki [3]: 23.6 µM
Ki [7]: 15.7 µM
Ki [8]: 13.3 µM
